From ChEMBL document CHEMBL3739308, “Resveratrol-Related Polymethoxystilbene Glycosides: Synthesis, Antiproliferative Activity, and Glycosidase Inhibition” (J Nat Prod, 2015)

Key:
[1] = Antiproliferative activity against human Caco2 cells after 72 hrs by MTT-based Mosmann assay relative to control; type: functional; conditions: Caco-2, 72 h
In short: (§1)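 Cells seeded at (2.5−3.0) × 10^3 per well, treated after 24 h with compound at final 0.01−100 μM; 0.5−1% DMSO controls. Exposure 3 days (72 h) at 37 °C, 5% CO2; MTT read at 570 nm, 6−8 wells per value. GI50 by NCI formula 100(T − T0)/(C − T0) = 50 versus time-zero and DMSO-control OD; mean ± SD of four experiments.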

[2] = system: SH-SY5Y; test: Antiproliferative activity against human SH-SY5Y cells after 72 hrs by MTT-based Mosmann assay relative to control; type: functional; in short: as §1
[3] = Drug level in phosphate buffer treated with (2R,3S,4S,5S)-2-[2-(4-Methoxystyryl)-4,6-dimethoxyphenoxy]-tetrahydro-6-hydroxymethyl-2H-pyran-3,4,5-triol at 5 x 10^-5 M at pH 7.2 at 37 degC after 72 hrs by HPLC analysis in presence of Aspergillus oryzae beta-galactosidase; type: ADME; conditions: pH 7.2, 72 h
In short: (§2)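 Glycoside diluted from DMSO into 0.050 M Na2HPO4/KH2PO4 pH 7.2 to final 5.0 × 10−5 M (≤1.0% DMSO). Almond β-glucosidase (1.2 U/mL) or A. oryzae β-galactosidase (0.7 U/mL) added; 37 °C, shaking at 400 rpm, sampled up to 96 h. Enzyme-free controls run. Reversed-phase HPLC at 305 nm; released aglycone quantified against 10−5−10−6 M calibration curves. Triplicate.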

[4] = molecular target: β-galactosidase (Aspergillus Oryzae) (Aspergillus oryzae, UniProt Q2UCU3); test: Inhibition of Aspergillus oryzae beta-galactosidase using oNP-beta-Gal as substrate assessed as release of o-nitrophenol incubated for 30 mins by spectrophotometric analysis
Chain of β-galactosidase (Aspergillus Oryzae) (Q2UCU3 whole entry, looked up): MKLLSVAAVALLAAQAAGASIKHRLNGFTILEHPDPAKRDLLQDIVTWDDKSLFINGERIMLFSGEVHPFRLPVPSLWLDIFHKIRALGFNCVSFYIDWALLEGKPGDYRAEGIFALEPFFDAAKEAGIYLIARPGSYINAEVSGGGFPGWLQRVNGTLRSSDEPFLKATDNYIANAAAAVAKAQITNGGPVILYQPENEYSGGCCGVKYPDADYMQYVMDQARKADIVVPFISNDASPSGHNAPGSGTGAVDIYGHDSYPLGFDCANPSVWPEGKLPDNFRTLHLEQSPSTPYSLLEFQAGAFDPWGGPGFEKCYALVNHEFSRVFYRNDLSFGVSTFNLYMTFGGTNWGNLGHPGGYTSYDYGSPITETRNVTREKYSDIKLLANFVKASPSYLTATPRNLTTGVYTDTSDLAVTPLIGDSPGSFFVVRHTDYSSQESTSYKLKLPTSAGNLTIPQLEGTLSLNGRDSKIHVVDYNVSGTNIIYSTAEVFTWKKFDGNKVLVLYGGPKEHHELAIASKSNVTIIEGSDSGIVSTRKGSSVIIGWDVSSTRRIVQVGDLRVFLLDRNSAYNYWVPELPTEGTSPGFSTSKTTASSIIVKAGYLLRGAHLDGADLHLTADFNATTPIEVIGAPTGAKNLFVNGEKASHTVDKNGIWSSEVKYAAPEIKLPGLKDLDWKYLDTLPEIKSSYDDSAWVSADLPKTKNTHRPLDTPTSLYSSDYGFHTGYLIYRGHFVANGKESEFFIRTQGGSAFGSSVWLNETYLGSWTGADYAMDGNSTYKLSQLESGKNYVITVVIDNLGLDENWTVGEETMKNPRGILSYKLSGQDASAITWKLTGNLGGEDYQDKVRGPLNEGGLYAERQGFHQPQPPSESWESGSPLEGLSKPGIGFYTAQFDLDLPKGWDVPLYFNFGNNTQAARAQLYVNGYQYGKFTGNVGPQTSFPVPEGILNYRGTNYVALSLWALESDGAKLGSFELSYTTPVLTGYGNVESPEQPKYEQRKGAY
In short: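 Inhibition assay (modified Tsujii method) at 25 °C. Substrate at 6.5 × 10−5 M final in DMSO/phosphate buffer (Na2HPO4/KH2PO4 0.050 M, pH 7.2). Enzyme at 4.0 U/mL. Compound stocks 2.6−4.7 × 10−4 M, five concentrations; DMSO ≤1.0% final. Absorbance read at 400 nm. Percent inhibition taken from residual activity versus no-compound control. IC50 is the mean of three experiments.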

[5] = Stability of the compound in phosphate buffer assessed as Aspergillus oryzae beta-galactosidase-mediated compound hydrolysis at 5 x 10^-5 M at pH 7.2 at 37 degC measured within 96 hrs by HPLC analysis; type: ADME; conditions: pH 7.2, 96 h, 50 µM; in short: as §2
[6] = Inhibition of almond beta-glucosidase using pNP-beta-Glc as substrate assessed as release of p-nitrophenol incubated for 30 mins by spectrophotometric analysis; parameters: species or system Prunus dulcis
In short: (§3)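 Substrate at final 6.5 × 10−5 M in DMSO/0.050 M phosphate buffer pH 7.2, 25 °C, with five inhibitor levels (≤1.0% DMSO). Enzyme: 2.0 U/mL yeast α-glucosidase, 2 h; 2.9 U/mL almond β-glucosidase, 30 min. Nitrophenol release read at 400 nm; % inhibition from residual activity versus no-compound activity; IC50 = 50% inhibition. Triplicate; mean ± SD of three experiments.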

[7] = (§4) Half life in phosphate buffer assessed as almond beta-glucosidase-mediated compound hydrolysis at 5 x 10^-5 M at pH 7.2 at 37 degC measured within 96 hrs by HPLC analysis; type: ADME; conditions: prunus dulcis, buffer, pH 7.2, 96 h, 50 µM; in short: as §2
[8] = Inhibition of Saccharomyces cerevisiae alpha-glucosidase using pNP-alpha-Glc as substrate assessed as release of p-nitrophenol incubated for 2 hrs by spectrophotometric analysis; in short: as §3
[9] = system: beta-glucosidase; test: as §4; type: ADME; conditions: prunus dulcis, almond beta-glucosidase in phosphate buffer, pH 7.2; in short: as §2
[10] = system: beta-galactosidase; test: Half life in phosphate buffer assessed as Aspergillus oryzae beta-galactosidase-mediated compound hydrolysis at 5 x 10^-5 M at pH 7.2 at 37 degC measured within 96 hrs by HPLC analysis
[11] = Antiproliferative activity against human Caco2 cells; type: functional, cell-based; conditions: Caco-2; in short: as §1

SMILES	GI50 [1] [µM]	GI50 [2] [µM]	Drug metabolism [3]	IC50 [4] [µM]	Stability [5]	IC50 ([6]; read-out: IC50) [µM]	Stability [7]	IC50 [8] [µM]	half-life at 50 µM [9] [h]	IC50 [6]	half-life at 50 µM [10] [h]	IC50 [11] [µM]
COc1cc(/C=C/c2cc(OC)cc(OC)c2O)cc(OC)c1	> 10	> 10										
COc1cc(/C=C/c2ccc(OC)c(OC)c2)c(O)c(OC)c1	3	14.3										
COc1ccc(/C=C/c2cc(OC)cc(OC)c2O)cc1	5.8	4.5	metabolite_detected									
COc1ccc(/C=C/c2cc(OC)cc(OC)c2O[C@H]2O[C@H](CO)[C@H](O)[C@H](O)[C@H]2O)cc1	> 10	48.4		298	Stable	350	Stable	201				
COc1cc(/C=C/c2cc(OC)cc(OC)c2O[C@H]2O[C@H](CO)[C@@H](O)[C@H](O)[C@H]2O)cc(OC)c1	44.2	> 10		297	Stable	272		133	70			
COc1cc(/C=C/c2ccc(OC)c(OC)c2)c(O[C@H]2O[C@H](CO)[C@@H](O)[C@H](O)[C@H]2O)c(OC)c1	> 10	> 10		258	Stable	192		78	20			
COc1cc(/C=C/c2cc(OC)cc(OC)c2O[C@H]2O[C@H](CO)[C@H](O)[C@H](O)[C@H]2O)cc(OC)c1	16	22.5		296	Stable		Stable	332		Not Active		
COc1ccc(/C=C/c2cc(OC)cc(OC)c2O[C@H]2O[C@H](CO)[C@@H](O)[C@H](O)[C@H]2O)cc1	> 10	21.9				208		91	11		77	
COc1cc(/C=C/c2ccc(OC)c(OC)c2)c(O[C@H]2O[C@H](CO)[C@H](O)[C@H](O)[C@H]2O)c(OC)c1	> 10	> 10		299	Stable	170	Stable	70				
COc1cc(/C=C/C(=O)CC(=O)/C=C/c2ccc(O)c(OC)c2)ccc1O [CURCUMIN]												10.3
CC/C(=C(/CC)c1ccc(O)cc1)c1ccc(O)cc1 [DIETHYLSTILBESTROL]												75
O=c1[nH]cc(F)c(=O)[nH]1 [FLUOROURACIL]	2.2	1.5										
